Bioassay records: PubChem, several laboratories
ASAP1 inh: blocks human ASAP1-stimulated Arf1 GTP hydrolysis | Q9ULH1 | GDP FP detection | inhibition, % at 16.5 µM | actives 0.19% (n = 360,000); in the data active means inhibition above about 25%
bovine MsrA act: bovine methionine sulfoxide reductase A activation; activation, % at 10.6 µM; purified bovine MsrA, absorbance read-out; actives 0.3% (n = 360,000); in the data active means activation above about 7.5%
MsrA inhibitor: bovine MsrA inhibition; purified bovine MsrA, absorbance read-out; inhibition, % at 15.5 µM; actives 0.75% (n = 360,000); AID 651718; in the data active means inhibition above about 4.5%
sPLA2-III inh: Inhibits HGIII-sPLA2 liposome hydrolysis, primary screen | Q9NZ20 | QFRET BODIPY PC-A2 liposome hydrolysis, fluorescence | inhibition, % at 12.2 µM | actives 0.56% (n = 370,000) | AID 743126;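 active means inhibition above mean plus 3 SD of compounds lying within the high and low control bounds, cut at about 19% in these data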
ARFGAP1 inh: rat ARFGAP1 inhibition; inhibition, % at 16.5 µM; actives 0.26% (n = 360,000); Q62848; Arfgap1-stimulated ARF1 GTP hydrolysis, GDP FP detection; AID 651572;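 active means inhibition above a per-plate limit, mean inhibition of low control wells plus 3 SD, cut at about 25% in these data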
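Replicates: Single well per compound | Assay system: Truncated rat Arfgap1 GAP domain | Control set: No-Arfgap1 wells (100%) versus DMSO full-reaction wells (0%) | Times: Enzyme reaction 120 min at 25 °C after 20 min preincubation | Reagent: Human ARF1(Δ1-17)-GTP substrate | Measured by: Tracer-displacement fluorescence polarization with EDTA stop, 620/688 nm | Measure: Percent inhibition of Arfgap1-stimulated GTP hydrolysis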
Rev-erbA mod: modulates human Rev-erb alpha binding to DNA | P20393 | Rev-erbα–FITC-DNA binding, fluorescence polarization, 90 min | activity, % at 10 µM | actives 0.79% (n = 370,000);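 active means activity above about 14%, limit read from the data; passing the limit was not always enough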
Target sequence (P20393 whole entry, looked up): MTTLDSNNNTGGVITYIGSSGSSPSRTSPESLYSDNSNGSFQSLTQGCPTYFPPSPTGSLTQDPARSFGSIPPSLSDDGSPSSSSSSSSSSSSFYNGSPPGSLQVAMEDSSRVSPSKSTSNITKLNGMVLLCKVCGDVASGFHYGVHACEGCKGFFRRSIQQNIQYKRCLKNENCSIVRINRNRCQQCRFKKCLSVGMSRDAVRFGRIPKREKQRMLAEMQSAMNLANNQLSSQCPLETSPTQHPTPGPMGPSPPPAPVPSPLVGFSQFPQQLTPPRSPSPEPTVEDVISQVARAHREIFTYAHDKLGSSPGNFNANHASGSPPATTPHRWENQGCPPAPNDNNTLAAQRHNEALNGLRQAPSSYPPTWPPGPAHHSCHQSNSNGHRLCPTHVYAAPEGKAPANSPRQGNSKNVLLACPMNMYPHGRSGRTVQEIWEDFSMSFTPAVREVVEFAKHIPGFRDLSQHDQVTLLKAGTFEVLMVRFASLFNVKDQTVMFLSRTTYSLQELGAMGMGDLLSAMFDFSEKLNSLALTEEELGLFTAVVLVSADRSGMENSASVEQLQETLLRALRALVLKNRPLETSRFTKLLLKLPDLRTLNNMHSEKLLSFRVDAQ
ASAP1 GAP conf: ASAP1 inhibition confirmed; shares compounds with ASAP1 inh; ASAP1-stimulated Arf1 GTPase, GDP fluorescence polarization; inhibition, % at 16.5 µM; actives 37% (n = 620); AID 624431;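 active means mean inhibition over triplicates exceeds the hit threshold derived for the earlier primary screening run, cut at about 25% in these data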
Hits are given with their value; . = inactive; / = no result shown. Sampled rows, rich in hits. Any-hit rate of the full collection: about 2.7%.

SMILES	ASAP1 inh	bovine MsrA act	MsrA inhibitor	sPLA2-III inh	ARFGAP1 inh	Rev-erbA mod	ASAP1 GAP conf
O=C(c1ccccc1Cl)N1CCC(Oc2cccnc2)CC1	/	/	/	.	/	.	/
CC1(C)O[C@@H]2CC3C4CCC5=CC(=O)CCC5(C)[C@]4(F)C(O)CC3(C)[C@]2(C(=O)CCl)O1 (some centres undefined)	/	/	/	/	/	.	/
COc1cnc(-c2ccccc2)nc1Oc1cccc(C)c1	25	.	.	.	.	.	.
CC1C(=O)OC2C1CCC1(C)C3(C)C(=O)C=CC213 (centres undefined)	.	.	.	.	.	.	/
CCN(CC)c1ccc(/C=N/Nc2ccc(C)cc2)c(O)c1	.	.	.	.	.	.	/
Nc1c(S(=O)(=O)c2cccs2)c2nc3ccccc3nc2n1Cc1ccccc1	26	.	.	.	.	.	.
Cc1nc2nc[nH]n2c(=O)c1NS(C)(=O)=O	25.8	.	.	.	.	.	.
Cc1ccc(S(=O)(=O)N/N=C/c2ccccc2F)cc1[N+](=O)[O-]	.	.	.	.	.	.	/
Cc1ccc(-c2nc(Nc3cccc(O)c3)c3ccccc3n2)cc1	29	.	.	.	.	.	.
COc1cccc(/C=N/NC(=O)c2cnccn2)c1	.	.	.	.	.	.	/
CN1CCN(c2ccc(S(=O)(=O)N3CCCCC3)cc2NC(=O)/C=C/c2ccc(OC(F)F)cc2)CC1	25	.	.	.	.	.	.
Cc1ccc(-c2nc3ncccn3c2NC(=O)Nc2ccc(F)cc2)cc1	/	/	/	.	/	.	/
O=C(COC(=O)c1ccccc1O)NC12CC3CC(CC(C3)C1)C2	.	.	.	.	.	.	/
O=C(O)C1=C(CSc2nnnn2CS(=O)(=O)O)CS[C@@H]2[C@@H](NC(=O)[C@H](O)c3ccccc3)C(=O)N12	/	/	/	/	/	.	/
Cc1cccc(/N=C/c2sc3ccccc3c2O)n1	28	.	.	.	.	.	.
CCOc1cc(C2CC(=O)N3CN(C4CCCCC4)CSC3=C2C#N)ccc1O (centres undefined)	26	.	.	.	.	.	.
COc1ccc(NC(=O)C2=CC(c3ccc(C)cc3)=NS(=O)(=O)N2C)cc1OC	25	.	.	.	.	.	.
COC(=O)c1ccc(C(=O)OCc2nc3cc4ccccc4cc3[nH]2)cc1	26	.	.	.	.	.	.
O=C(CN1CCOCC1)Nc1cccc(S(=O)(=O)N2CCCCCC2)c1	27.4	.	.	.	.	.	.
CC(=O)Nc1nc2nc(-c3ccccc3)cc(-c3ccccc3)n2n1	.	.	.	.	.	/	/
Cc1ccc(NC(=O)c2ccc(NCc3ccco3)c([N+](=O)[O-])c2)cc1Cl	26	.	.	.	.	.	29
COc1ccc(C(=O)N/N=C/c2cn[nH]c2-c2ccc(OC)cc2OC)cc1	29	.	.	.	.	.	.
COc1ccc(CN2C(=O)Cc3c2nc(N)c2c(N)nc(N4CCOCC4)c(C#N)c32)cc1	28.3	.	.	.	.	.	.
COc1ccc2cc(C(=O)Nc3ccc(F)cc3)sc(=O)c2c1OC	26	.	.	.	.	.	.
CC(C)C[C@H]1COc2cccc(F)c2S(=O)(=O)N1Cc1cn(Cc2ccc(C(F)(F)F)cc2)nn1	/	/	/	.	/	.	/
SMILES	ASAP1 inh	bovine MsrA act	MsrA inhibitor	sPLA2-III inh	ARFGAP1 inh	Rev-erbA mod	ASAP1 GAP conf
O=S(=O)(CC1NCc2ccccc21)NCCc1ccccc1 (centres undefined)	/	/	/	.	/	.	/
N/C(=N\OC(=O)c1cccc2ccccc12)c1cccc([N+](=O)[O-])c1	28	.	.	.	.	.	57
CN(C(=O)CNC(=O)c1ccccc1OCC(=O)Nc1ccc(I)cc1)c1ccccc1	/	/	/	.	/	.	/
CCCNC(=O)C1(C)CCN(Cc2ccc(-n3ccnc3)cc2)C1 (centres undefined)	26	.	.	.	.	.	.
CC(=O)c1ccc(S(=O)(=O)NCC(=O)N2CCN(C/C=C/c3ccccc3)CC2)cc1	28	.	.	.	.	.	.
Cc1noc(C)c1NC(=O)N(C)C[C@H]1OCCCC[C@@H](C)Oc2ccc(NS(=O)(=O)c3ccccc3)cc2C(=O)N([C@H](C)CO)C[C@@H]1C	25.8	.	.	.	.	.	.
COc1ccc2c(c1OC)C(=O)OC2C1c2c(cc3c(c2OC)OCO3)CCN1C (centres undefined)	.	.	.	.	.	.	/
CC(C)C[C@@H]1NC(=O)[C@H]2C[C@@]3(C)c4ccccc4N[C@H]3N2C1=O	/	/	/	.	/	.	/
O=C1C(Cl)=C(NCCc2ccccc2)C(=O)c2ccccc21	30	.	.	.	.	.	.
Cc1ccc(NC(=S)NNC(=O)Nc2ccccc2)cc1	.	.	.	.	.	.	/
COc1ccc(CNC(=O)CCS(=O)(=O)c2ccc3nc(C)sc3c2)cc1	.	.	.	.	.	.	/
O=C(N/N=C/C=C/c1ccco1)C(O)c1ccccc1 (centres undefined)	.	.	.	.	.	.	/
NC(=O)c1c(N)[nH]c(C(=O)c2ccccc2)c1-c1ccccc1	.	/	.	.	.	.	/
CC(CN(C)Cc1ccccc1)OC(=O)c1ccccc1F (centres undefined)	.	.	.	.	.	.	/
COc1ccc(/C=N/N=C/c2ccc(OC)c(OC)c2)cc1OC	.	.	.	.	.	.	/
Cn1c(=O)cc(SCC(=O)N2CCCC2)c2ccccc21	35	.	.	.	.	.	.
CN(C)[C@@H]1C(=O)C(C(=O)NCN2CCCC2)=C(O)[C@@]2(O)C(=O)C3=C(O)c4c(O)cccc4[C@@](C)(O)[C@H]3C[C@@H]12	/	/	/	/	/	.	/
COc1ccc(/C=N/NC(=O)c2cc3c(ccc4ccccc43)o2)c(OC)c1	34	.	.	.	.	.	.
CN1/C(=C/C=C(C#N)C#N)C(C)(C)c2ccccc21	.	.	.	.	.	.	/
COc1cc2c(cc1C=O)OC(C)C2 (centres undefined)	.	.	.	.	.	.	/
CN(C)C(=O)CSc1nnc(-c2ccc(F)cc2)c2ccccc12	.	.	.	.	.	.	/
COC(=O)[C@]12C[C@H](CC(=O)N3CCN(C(=O)C4CC4)CC3)C(=O)N(Cc3cccc4ccccc34)C1=C[C@H](C(C)(C)C)O[C@@H]2C	/	/	/	.	/	.	/
CC1N(O)C(c2ccc(Cl)cc2Cl)N(O)C1(C)C (centres undefined)	25	.	.	.	.	.	.
CCn1c(Cc2cccs2)nnc1SCC(=O)Nc1ccccc1-c1ccccc1	/	/	/	.	/	.	/
Cn1c(=O)c2nc(NCc3ccccc3)cnc2n(C)c1=O	.	.	.	.	.	.	/
